Consider three compounds from ChEMBL document CHEMBL1139875, “Discovery of 4-aminobutyric acid derivatives possessing anticonvulsant and antinociceptive activities: a hybrid pharmacophore approach” (2007).

In test [1] the test system is Mus musculus. The experiment in a line: Anticonvulsant activity in Swiss Albino mouse at 300 mg/kg, ip after 0.5 hr by MES test. On the set-up: dose 300 mg/kg. In kind it is functional, organism-based. The procedure, abridged:
(§1)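 Mice (Swiss, 20-25 g) given i.p. doses of 30, 100 and 300 mg/kg under ADD program protocols, three per group, examined at 0.5 and 4 h in MES, scPTZ, scSTY or scPIC seizure tests. Value is the minimum dose protecting half or more of the mice.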

Test [2] relates to Mus musculus. The experiment in a line: Anticonvulsant activity in Swiss Albino mouse at 300 mg/kg, ip after 0.5 hr by scSTY test. The class given is functional, organism-based. On the set-up: dose 300 mg/kg. An outline of the steps:
as §1

Test [3] has as its system Mus musculus. As to the kind of experiment: Neurotoxicity in Swiss Albino mouse at 300 mg/kg, ip after 4 hrs by rotarod test. In kind it is functional, organism-based. Set-up: dose 300 mg/kg. The procedure, abridged:
(§2)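 Swiss mice (20-25 g) are trained on an accelerating rotorod (10 rpm, 3.2 cm rod), then injected i.p. at 30, 100 or 300 mg/kg, with three per group. Neurotoxicity means failure to keep equilibrium for at least 1 min in each of three trials, checked at 0.5 and 4 h. The value reported is the minimum dose affecting half or more of the mice.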

Test [4] has as its system Mus musculus. As to the kind of experiment: Anticonvulsant activity in Swiss Albino mouse at 300 mg/kg, ip after 0.5 hr by scPIC test. The class given is functional, organism-based. On the set-up: dose 300 mg/kg. The procedure, abridged: as §1
Test [5] deals with Mus musculus. The experiment in a line: Anticonvulsant activity in Swiss Albino mouse at 300 mg/kg, ip after 4 hrs by scPIC test. Set-up: dose 300 mg/kg. The class given is functional, organism-based. The procedure, abridged:
as §1

In test [6] the test system is Mus musculus. The experiment in a line: Anticonvulsant activity in Swiss Albino mouse at 300 mg/kg, ip after 0.5 hr by scPTZ test. On the set-up: dose 300 mg/kg. The class given is functional, organism-based. The procedure, abridged: as §1
Test [7] deals with Mus musculus. As to the kind of experiment: Analgesic activity in Swiss Albino mouse assessed as inhibition of acetic acid-induced writhing responses at 100 mg/kg, ip. The class given is functional. The note with it: for inhibition in vivo at 100 mg/kg: route intraperitoneal. The procedure, abridged: (§3)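 Mice in groups of six dosed i.p. at 100 mg/kg, controls receiving 30% v/v PEG 400 in water. Writhing induced by i.p. 0.1 mL of 3% v/v acetic acid 1 h after drug. Writhes (abdominal stretch with at least one hind limb extended) counted over 30 min; % inhibition calculated. Mean ± SEM, Student's t test.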
For orientation: In writhing tests, fewer writhes than in controls are read as antinociception.

Test [8] relates to Mus musculus. As to the kind of experiment: Anticonvulsant activity in Swiss Albino mouse at 300 mg/kg, ip after 4 hrs by scSTY test. In kind it is functional, organism-based. On the set-up: dose 300 mg/kg. An outline of the steps:
as §1

In test [9] the test system is Mus musculus. As to the kind of experiment: Anticonvulsant activity in Swiss Albino mouse at 300 mg/kg, ip after 4 hrs by MES test. In kind it is functional, organism-based. On the set-up: dose 300 mg/kg. The procedure, abridged:
as §1

Test [10] deals with Mus musculus. As to the kind of experiment: Analgesic activity in Swiss Albino mouse assessed as number of acetic acid-induced writhing per 30 min after 100 mg/kg, ip. The class given is functional. The procedure, abridged: as §3
Test [11] relates to Mus musculus. As to the kind of experiment: Neurotoxicity in Swiss Albino mouse at 300 mg/kg, ip after 0.5 hr by rotarod test. In kind it is functional, organism-based. Set-up: dose 300 mg/kg. The procedure, abridged:
as §2
(The rotarod test checks motor coordination on a turning rod.)

Molecules are shown by their SMILES. Activity calls are given as the source filed them. The calls are words filed in the database; no cut-off is given here.

As to `CC(=O)Oc1ccccc1C(=O)O` [ASPIRIN], the outcome in the test on Mus musculus [1], in the test with Mus musculus [2], with Mus musculus [3], with Mus musculus [4], with Mus musculus [5] and with Mus musculus [6] was inactive. Further, the result in the test on Mus musculus [8], with Mus musculus [9] and with Mus musculus [11] was inactive. The inhibition in vivo at 100 mg/kg with Mus musculus [7] turned out to be 97%. Besides, in the test with Mus musculus [10] (route intraperitoneal), the Activity was 5.7.
As to `CCC1(C)CC(=O)NC1=O` (stereo not drawn), the outcome in the test with Mus musculus [1], in the test with Mus musculus [2], in the test on Mus musculus [3], in the test with Mus musculus [4], in the test on Mus musculus [5] and in the test on Mus musculus [7] was inactive. In addition, the result with Mus musculus [8], with Mus musculus [9], in the test with Mus musculus [10] and with Mus musculus [11] was inactive. Moreover, the result in the test on Mus musculus [6] was Active.
For `C/C(=N\NC(=O)NCCCC(=O)O)c1ccc([N+](=O)[O-])cc1`, the outcome in the test on Mus musculus [1], in the test on Mus musculus [2], in the test on Mus musculus [3], with Mus musculus [4], in the test with Mus musculus [5] and in the test with Mus musculus [6] was inactive. In addition, the outcome with Mus musculus [8], in the test on Mus musculus [9] and with Mus musculus [11] was inactive. In addition, in the test with Mus musculus [7], the inhibition in vivo at 100 mg/kg came out at 67%. Moreover, the Activity in the test on Mus musculus [10] (route intraperitoneal) turned out to be 61.

One may read the inhibition in vivo as the percentage by which the read-out fell short of the control.
